Hsp70 act: Hsp70 transcriptional activation, primary screen; HeLa Hsp70 promoter luciferase reporter, luminescence; scaled: vehicle 0, proteasome-inhibitor control 100%; activation, % at 10 µM; 0.04% of 200,000 active;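 active means activation above the mean across all tested compounds plus 3 SD, cutoff set per campaign, cut at about 5.5% in these data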;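 further: 100% = MG132 at 30 µM as the positive control and 0% = DMSO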
Wee1 stabilizer: human Wee1 degradation inhibition, primary screen. 1.2% of 220,000 active. reporter increase, % at 5 µM. P30291. HeLa Luc-Wee1K328M stability, luciferase luminescence; 100% = proteasome inhibitor MG132 effect;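 active means activation above the mean of all tested compounds plus 3 SD, set per screening run, cut at about 8.8% in these data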;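 further: cells exposed to compound for 20 h before luminescence read; 0% = DMSO alone and 100% = MG132 at 30 µM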
NPY1 pot ag: potentiators or agonists of human neuropeptide Y receptor Y1 | NPY-Y1 expressing cells, potentiator/agonist activation | activation, % at 3.6 µM | 0.37% of 220,000 active | AID 1304; in the data active means activation above about 33%, passing the limit was not always enough;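 further: cells stimulated with NPY at EC10 then isoproterenol at EC100; 0% = low agonist plus stimulus and 100% = saturating agonist plus stimulus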
NPY Y2 blocker: blocks the human neuropeptide Y Y2 receptor | P49146 | NPY-Y2 expressing cells, antagonist mode | inhibition, % at 2.7 µM | 0.99% of 140,000 active | AID 793;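 further: 0% = vehicle with agonist challenge and 100% = reference antagonist with challenge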
Target sequence (P49146 whole entry, looked up): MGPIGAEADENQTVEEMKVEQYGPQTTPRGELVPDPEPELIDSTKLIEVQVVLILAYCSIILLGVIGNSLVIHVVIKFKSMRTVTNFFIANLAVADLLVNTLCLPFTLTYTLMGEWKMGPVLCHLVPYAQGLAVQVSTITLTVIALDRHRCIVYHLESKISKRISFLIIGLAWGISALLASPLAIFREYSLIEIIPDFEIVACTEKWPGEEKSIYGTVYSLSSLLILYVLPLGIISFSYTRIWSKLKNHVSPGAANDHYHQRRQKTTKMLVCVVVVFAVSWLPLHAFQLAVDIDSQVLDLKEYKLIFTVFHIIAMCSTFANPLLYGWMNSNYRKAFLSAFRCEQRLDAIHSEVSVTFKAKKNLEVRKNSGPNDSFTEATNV
NPY Y1 blocker: blocks the human neuropeptide Y Y1 receptor; P25929; inhibition, % at 3.6 µM; 1% of 200,000 active; HEK293-CNG Y1 cells, membrane potential fluorescence; NPY at EC95, then isoproterenol;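 active means inhibition above the campaign mean inhibition of all tested compounds plus 3 SD, cut at about 20% in these data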;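 further: 0% = DMSO wells given NPY plus isoproterenol and 100% = isoproterenol alone without NPY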
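Test system – HEK293 Y1/CNG channel cell line · Also added – NPY agonist 25 nM, then isoproterenol 1 µM plus Ro 20-1724 25 µM · Compound dosing – one concentration, 3.6 µM, in 0.4% DMSO · Schedule – compound incubation 1 h at room temperature, readout 45 min post-stimulation · Technique – fluorescence, membrane potential probe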
NPY2 pot ag: potentiates or activates human NPY-Y2 receptor | cells expressing NPY-Y2, potentiator/agonist read-out | activation, % at 3.6 µM | 0.45% of 220,000 active; in the data active means activation above about 27%;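 further: cells stimulated with NPY near EC25 plus isoproterenol at EC100; 0% = vehicle plus submaximal agonist and 100% = vehicle plus saturating agonist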
NPY1 antag conf: human NPY-Y1 antagonism, confirmation; shares compounds with NPY Y1 blocker; AID 1254; 21% of 1,200 active; inhibition, % at 3.6 µM; HEK293-CNG NPY-Y1, membrane potential fluorescence, cAMP; NPY challenge against isoproterenol-raised cAMP; in the data active means inhibition above about 20%;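 further: 0% = vehicle with agonist plus stimulus and 100% = stimulus alone without agonist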
NPY-Y2 antag ct: human NPY-Y2 antagonism in NPY-Y1 counter-screen; 28% of 1,200 active; AID 1255; shares compounds with NPY Y1 blocker; inhibition, % at 3.6 µM; HEK293 NPY-Y2 CNG membrane potential fluorescence; cells given NPY, then isoproterenol;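 further: 0% = DMSO with agonist challenge and 100% = reference antagonist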
The depositor's hits bear a star. Most compounds without a hit are left out; they make up all but 3% or so of the library. Unless noted, no stated cut-off is given here; in the data, active means inhibition above about 17%; inactive means the rest.

For Clc1ccc(-c2nn3c(C4COc5ccccc5O4)nnc3s2)cc1 (stereo not given) the results were Hsp70 act 0, Wee1 stabilizer 0, NPY1 pot ag -12, NPY Y2 blocker 11, NPY Y1 blocker 25*, NPY2 pot ag 2, NPY1 antag conf 15 and NPY-Y2 antag ct 13.
For CCC[N+](CC#Cc1ccccc1)(CCC)CC(=O)OC the results were Hsp70 act 0, Wee1 stabilizer -2, NPY1 pot ag 12, NPY Y2 blocker 4, NPY Y1 blocker 1 and NPY2 pot ag 6.
`O=C(Cc1coc2ccc3ccccc3c12)N1CCc2ccccc21` gave Hsp70 act 0, Wee1 stabilizer 1, NPY1 pot ag -15, NPY Y2 blocker 4, NPY Y1 blocker 3 and NPY2 pot ag -16.
Screening O=C(CCN1CCN(c2ccccc2)CC1)N/N=C/c1ccccc1OC(F)F returned Hsp70 act 0, Wee1 stabilizer -4, NPY1 pot ag -16, NPY Y1 blocker 10 and NPY2 pot ag -9.
Screening CC1SCC(=O)N(CC(=O)NCCc2ccccc2)C1=O (stereo not given) returned Hsp70 act 0, Wee1 stabilizer 5, NPY1 pot ag -6, NPY Y1 blocker 8 and NPY2 pot ag 4.
CNC(=O)C(=O)Nc1nc(C23CC4CC(CC(C4)C2)C3)cs1 was read as Hsp70 act 0, Wee1 stabilizer -2, NPY1 pot ag -4, NPY Y1 blocker 6 and NPY2 pot ag 0.
`COc1ccc(C2Nc3ccccc3C(=O)N2c2ccccc2)cc1COc1ccccn1` (stereo not given) gave Hsp70 act 0, Wee1 stabilizer -1, NPY1 pot ag 8, NPY Y2 blocker 4, NPY Y1 blocker 22*, NPY2 pot ag -7, NPY1 antag conf 10 and NPY-Y2 antag ct 7.
COc1ccc(S(=O)(=O)Nc2cccc(F)c2)cc1C was read as Hsp70 act 0, Wee1 stabilizer -2, NPY1 pot ag -6, NPY Y1 blocker 3 and NPY2 pot ag 14.
`COc1ccnc(Oc2cccc(C(F)(F)F)c2)c1C(=O)N/C=N/OCc1ccccc1F` gave Hsp70 act 0, Wee1 stabilizer 0, NPY1 pot ag -8, NPY Y1 blocker -2 and NPY2 pot ag -15.
`COc1ccc(OC)c(/C=c2\sc3nc(-c4cccs4)nn3c2=O)c1` gave Hsp70 act 0, Wee1 stabilizer -3, NPY1 pot ag -32, NPY Y2 blocker 5, NPY Y1 blocker 20*, NPY2 pot ag -9, NPY1 antag conf 3 and NPY-Y2 antag ct 2.
For CC1CCC2=NN(C(=O)c3ccco3)C(O)(C(F)(F)F)C2C1 (stereo not given) the results were Hsp70 act 0, Wee1 stabilizer 0, NPY1 pot ag -4, NPY Y1 blocker 1 and NPY2 pot ag 6.
`Cc1ccc(-c2nc3ccsc3c(=O)[nH]2)cc1` gave Hsp70 act 0, Wee1 stabilizer -1, NPY1 pot ag -5, NPY Y1 blocker 1 and NPY2 pot ag 0.
Cc1onc(-c2ccccc2)c1NC(=O)Nc1c(-c2ccccc2)noc1C was read as Hsp70 act 0, Wee1 stabilizer -2, NPY1 pot ag 13, NPY Y1 blocker 30*, NPY2 pot ag 5, NPY1 antag conf 7 and NPY-Y2 antag ct 2.
Screening CCCCOc1cccc(OCCCC)c1C(=O)Nc1cc(C)on1 returned Hsp70 act 0, Wee1 stabilizer 2, NPY1 pot ag -55, NPY Y2 blocker 11, NPY Y1 blocker 51*, NPY2 pot ag -10, NPY1 antag conf 22* and NPY-Y2 antag ct 8.

Assay outcomes from PubChem.
